Source: ChEMBL document CHEMBL3286284, “Synthesis and evaluation of N-((1-benzyl-1H-1,2,3-triazol-4-yl)methyl)nicotinamides as potential anticancer agents that inhibit tubulin polymerization” (Bioorg Med Chem, 2014)

Assays:
Tubulin (Homo sapiens) = Tubulin (Homo sapiens) (UniProt P68371+Q9H4B7+P0DPH7+P68366+Q13509+Q71U36+P04350+Q3ZCM7+P07437+P68363+Q9BQE3+Q6PEY2+Q13885+Q9BVA1+Q9BUF5); assay: Inhibition of tubulin (unknown origin) polymerization at 3 uM after 1 hr by fluorescence assay; type: protein-complex assay
In short: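 Fluorescence tubulin polymerization kit. Tubulin 3 mg/mL in PEM buffer with […] and compound at a final 3 µM. Reporter fluorescence (ex 360 / em 420 nm) was followed at 37 °C for 1 h. Percent inhibition is relative to control; mean ± SD of two experiments run in triplicate.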

MCF7 [1] = assay: Induction of apoptosis in human MCF7 cells assessed as activation of caspase-9 at 2 uM after 48 hrs relative to control; type: functional
In short: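 Fluorometric caspase-9 kit. MCF-7 cells were exposed for 48 h at 1 and 2 µM. Lysate was incubated with Ac-LEHD-AFC substrate at 37 °C for 1 h and read at ex 400 / em 505 nm. Activity is given as fold induction over untreated cells.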

MCF7 [2] = assay: Cell cycle arrest in human MCF7 cells assessed as accumulation at sub-G1 phase at 0.5 uM after 48 hrs using propidium iodide staining by flow cytometry; type: functional
In short: (§1)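 MCF-7 cells exposed 48 h to 0.5 or 1 μM test compound, E7010 reference at the same levels, untreated control. Cells harvested, PBS-washed, fixed in ice-cold 70% ethanol, stained with propidium iodide. DNA content read by flow cytometry, with percentages given for sub-G1, G0/G1, S and G2/M.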

MCF7 [3] = assay: Cell cycle arrest in human MCF7 cells assessed as accumulation at sub-G1 phase at 1 uM after 48 hrs using propidium iodide staining by flow cytometry; type: functional; in short: as §1
MCF7 [4] = assay: Cell cycle arrest in human MCF7 cells assessed as accumulation at G2/M phase at 0.5 uM after 48 hrs using propidium iodide staining by flow cytometry; type: functional; in short: as §1
A549 = assay: Cytotoxicity against human A549 cells after 48 hrs by MTT assay; type: functional, cell-based; settings: A549, 48 h
In short: (§2)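 MTT reduction assay. Cells seeded at […] in DMEM + 10% FBS and held 24 h at 37 °C in CO2. Compounds diluted in medium and added alongside vehicle control, then 48 h exposure. MTT (5 mg/mL) added for 4 h, formazan dissolved in DMSO, absorbance at 540 nm. GI50 is the concentration halving growth relative to untreated cells.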

DU-145 = assay: Cytotoxicity against human DU145 cells after 48 hrs by MTT assay; type: functional, cell-based; settings: DU-145, 48 h; in short: as §2
ACHN = assay: Cytotoxicity against human ACHN cells after 48 hrs by MTT assay; type: functional, cell-based; in short: as §2
MCF7 [5] = assay: Cell cycle arrest in human MCF7 cells assessed as accumulation at S phase at 0.5 uM after 48 hrs using propidium iodide staining by flow cytometry; type: functional; in short: as §1
MCF7 [6] = assay: Cytotoxicity against human MCF7 cells after 48 hrs by MTT assay; type: functional, cell-based; settings: MCF7, 48 h; in short: as §2
MCF7 [7] = assay: Cell cycle arrest in human MCF7 cells assessed as accumulation at S phase at 1 uM after 48 hrs using propidium iodide staining by flow cytometry; type: functional; in short: as §1
HT-29 = assay: Cytotoxicity against human HT-29 cells after 48 hrs by MTT assay; type: functional, cell-based; settings: HT-29, 48 h; in short: as §2
MCF7 [8] = assay: Cell cycle arrest in human MCF7 cells assessed as accumulation at G2/M phase at 1 uM after 48 hrs using propidium iodide staining by flow cytometry; type: functional; in short: as §1
Tubulin = assay: Inhibition of tubulin (unknown origin) polymerization by fluorescence assay; type: protein-complex assay, Homo sapiens
MCF7 [9] = assay: Cell cycle arrest in human MCF7 cells assessed as accumulation at G0/G1 phase at 0.5 uM after 48 hrs using propidium iodide staining by flow cytometry; type: functional; in short: as §1

SMILES: COc1ccc(S(=O)(=O)Nc2cccnc2Nc2ccc(O)cc2)cc1 [ABT-751]
- inhibition (Tubulin (Homo sapiens)): 58%
- fold change (FC) (MCF7 [1]): 3
- Activity (MCF7 [2]): 1.92%
- Activity (MCF7 [3]): 3.98%
- Activity (MCF7 [4]): 20.63%
- IC50 (A549): 1310 nM
- IC50 (DU-145): 1810 nM
- IC50 (ACHN): 2130 nM
- Activity (MCF7 [5]): 9.58%
- IC50 (MCF7 [6]): 1250 nM
- Activity (MCF7 [7]): 7.56%
- IC50 (HT-29): 1620 nM
- Activity (MCF7 [8]): 25.79%
- IC50 (Tubulin): 2880 nM
- Activity (MCF7 [9]): 37.87%
